Test results: ChEMBL document CHEMBL1255456, “Effect of NlpE overproduction on multidrug resistance in Escherichia coli” (2010)
In brackets after ≈: the same amount, converted by molar mass. Activity calls are given as the source filed them. The rule behind the calls is not given here.

Assays:
Escherichia coli [1] = test: Antibacterial activity against Escherichia coli NKE159 harboring deletion mutation in acrB, cpxAR protein and plasmid expressing nlpE gene; type: functional
Escherichia coli [2] = test: Antibacterial activity against Escherichia coli NKE1366 harboring deletion mutation in acrB and vector expressing mdtABC gene; type: functional
Escherichia coli [3] = test: Antibacterial activity against Escherichia coli NKE158 harboring deletion mutation in acrB protein and vector expressing cpxAR gene; type: functional
Escherichia coli [4] = test: Antibacterial activity against Escherichia coli NKE127 harboring deletion mutation in acrB and cpxAR protein; type: functional
Escherichia coli [5] = test: Antibacterial activity against Escherichia coli NKE1316 harboring deletion mutation in acrB, acrD and mdtABC protein; type: functional
Escherichia coli [6] = test: Antibacterial activity against Escherichia coli NKE1368 harboring deletion mutation in acrB, acrD and mdtABC genes and carrying empty pHSG398 vector
Escherichia coli [7] = test: Antibacterial activity against Escherichia coli NKE96 harboring deletion mutation in acrB protein; type: functional
Escherichia coli [8] = test: Antibacterial activity against Escherichia coli NKE157 harboring deletion mutation in acrB, acrD protein and plasmid expressing nlpE gene; type: functional
Escherichia coli [9] = test: Antibacterial activity against Escherichia coli NKE128 harboring deletion mutation in acrB and tolC protein; type: functional
Escherichia coli [10] = test: Antibacterial activity against Escherichia coli NKE1359 harboring deletion mutation in acrB protein and plasmid expressing BADnlpE gene in presence of increasing concentration of arabinose; type: functional, organism-based
How it was run: (§1)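 ΔacrB host carrying empty pBAD33 or pBAD33 with nlpE under the arabinose-inducible PBAD promoter. MICs of oxacillin, cloxacillin, nafcillin, cefamandole, aztreonam, novobiocin, deoxycholate and kanamycin were measured with arabinose at several concentrations from 0 to 10,000 μM. Each MIC determination was repeated at least three times.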

Escherichia coli [11] = test: Antibacterial activity against Escherichia coli NKE1365 harboring deletion mutation in acrB and mdtABC protein; type: functional
Escherichia coli [12] = test: Antibacterial activity against Escherichia coli NKE161 harboring deletion mutation in acrB protein, vector expressing tolC gene and plasmid expressing nlpE gene; type: functional
Escherichia coli [13] = test: Antibacterial activity against Escherichia coli NKE1369 harboring deletion mutation in acrB, acrD, mdtABC protein and plasmid expressing nlpE gene; type: functional
Escherichia coli [14] = test: Antibacterial activity against Escherichia coli NKE154 harboring vector expressing acrB deletion mutant; type: functional
Escherichia coli [15] = test: Antibacterial activity against Escherichia coli NKE160 harboring deletion mutation in acrB protein and vector expressing tolC gene; type: functional
Escherichia coli [16] = test: Antibacterial activity against Escherichia coli NKE156 harboring deletion mutation in acrB protein and vector expressing acrD gene; type: functional
Escherichia coli [17] = test: Antibacterial activity against Escherichia coli NKE126 harboring deletion mutation in acrB and acrD protein; type: functional
Escherichia coli [18] = test: Antibacterial activity against Escherichia coli NKE155 harboring deletion mutation in acrB protein and plasmid expressing nlpE gene; type: functional
Escherichia coli [19] = test: Antibacterial activity against Escherichia coli NKE1355 harboring deletion mutation in acrB protein and plasmid expressing BAD gene in presence of increasing concentration of arabinose; type: functional, organism-based; how it was run: as §1
Escherichia coli [20] = test: Antibacterial activity against Escherichia coli NKE1367 harboring deletion mutation in acrB, mdtABC protein and plasmid expressing nlpE gene; type: functional

Row | SMILES | MIC (Escherichia coli [1]) [µg/mL] | MIC (Escherichia coli [2]) [µg/mL] | MIC (Escherichia coli [3]) [µg/mL] | MIC (Escherichia coli [4]) [µg/mL] | MIC (Escherichia coli [5]) [µg/mL] | MIC (Escherichia coli [6]) [µg/mL] | MIC (Escherichia coli [7]) [µg/mL] | MIC (Escherichia coli [8]) [µg/mL] | MIC (Escherichia coli [9]) [µg/mL] | Activity (Escherichia coli [10]) | MIC (Escherichia coli [11]) [µg/mL] | MIC (Escherichia coli [12]) [µg/mL] | MIC (Escherichia coli [13]) [µg/mL] | MIC (Escherichia coli [14]) [µg/mL] | MIC (Escherichia coli [15]) [µg/mL] | MIC (Escherichia coli [16]) [µg/mL] | MIC (Escherichia coli [17]) [µg/mL] | MIC (Escherichia coli [18]) [µg/mL] | Activity (Escherichia coli [19]) | MIC (Escherichia coli [20]) [µg/mL]
1 | Cc1onc(-c2ccccc2)c1C(=O)N[C@@H]1C(=O)N2[C@@H]1SC(C)(C)[C@@H]2C(=O)O [OXACILLIN] | 0.5 (≈ 1.25 µM) | 1 (≈ 2.49 µM) | 0.5 (≈ 1.25 µM) | 0.5 (≈ 1.25 µM) | 0.5 (≈ 1.25 µM) | 0.5 (≈ 1.25 µM) | 1 (≈ 2.49 µM) | 2 (≈ 4.98 µM) | 0.5 (≈ 1.25 µM) | inactive | 1 (≈ 2.49 µM) | 0.5 (≈ 1.25 µM) | 0.5 (≈ 1.25 µM) | 1 (≈ 2.49 µM) | 0.5 (≈ 1.25 µM) | 0.5 (≈ 1.25 µM) | 0.5 (≈ 1.25 µM) | 8 (≈ 19.9 µM) | Active | 4 (≈ 9.96 µM)
2 | CC1(C)S[C@@H]2[C@H](NC(=O)C(C(=O)O)c3ccccc3)C(=O)N2[C@H]1C(=O)O (some centres undefined) [CARBENICILLIN] | 1 (≈ 2.64 µM) | 1 (≈ 2.64 µM) | 1 (≈ 2.64 µM) | 1 (≈ 2.64 µM) | 1 (≈ 2.64 µM) | 1 (≈ 2.64 µM) | 1 (≈ 2.64 µM) | 2 (≈ 5.29 µM) | 1 (≈ 2.64 µM) |  | 1 (≈ 2.64 µM) | 1 (≈ 2.64 µM) | 1 (≈ 2.64 µM) | 1 (≈ 2.64 µM) | 1 (≈ 2.64 µM) | 1 (≈ 2.64 µM) | 1 (≈ 2.64 µM) | 8 (≈ 21.1 µM) |  | 4 (≈ 10.6 µM)
3 | CO[C@@H]1[C@@H](OC(N)=O)[C@@H](O)[C@H](Oc2ccc3c(O)c(NC(=O)c4ccc(O)c(CC=C(C)C)c4)c(=O)oc3c2C)OC1(C)C [NOVOBIOCIN] | 4 (≈ 6.53 µM) | 4 (≈ 6.53 µM) | 4 (≈ 6.53 µM) | 4 (≈ 6.53 µM) | 2 (≈ 3.26 µM) | 2 (≈ 3.26 µM) | 4 (≈ 6.53 µM) | 8 (≈ 13.1 µM) | 2 (≈ 3.26 µM) | inactive | 4 (≈ 6.53 µM) | 2 (≈ 3.26 µM) | 2 (≈ 3.26 µM) | 4 (≈ 6.53 µM) | 2 (≈ 3.26 µM) | 4 (≈ 6.53 µM) | 4 (≈ 6.53 µM) | 16 (≈ 26.1 µM) | Active | 8 (≈ 13.1 µM)
4 | CCOc1ccc2ccccc2c1C(=O)N[C@@H]1C(=O)N2[C@@H]1SC(C)(C)[C@@H]2C(=O)O [NAFCILLIN] | 1 (≈ 2.41 µM) | 1 (≈ 2.41 µM) | 1 (≈ 2.41 µM) | 1 (≈ 2.41 µM) | 1 (≈ 2.41 µM) | 1 (≈ 2.41 µM) | 2 (≈ 4.83 µM) | 4 (≈ 9.65 µM) | 1 (≈ 2.41 µM) | inactive | 1 (≈ 2.41 µM) | 1 (≈ 2.41 µM) | 1 (≈ 2.41 µM) | 2 (≈ 4.83 µM) | 1 (≈ 2.41 µM) | 1 (≈ 2.41 µM) | 1 (≈ 2.41 µM) | 16 (≈ 38.6 µM) | Active | 4 (≈ 9.65 µM)
5 | CC1(C)S[C@@H]2[C@H](NC(=O)C(c3ccccc3)S(=O)(=O)O)C(=O)N2[C@H]1C(=O)O (some centres undefined) [SULBENICILLIN] | 1 (≈ 2.41 µM) | 2 (≈ 4.83 µM) | 1 (≈ 2.41 µM) | 1 (≈ 2.41 µM) | 1 (≈ 2.41 µM) | 1 (≈ 2.41 µM) | 2 (≈ 4.83 µM) | 2 (≈ 4.83 µM) | 1 (≈ 2.41 µM) |  | 2 (≈ 4.83 µM) | 1 (≈ 2.41 µM) | 1 (≈ 2.41 µM) | 2 (≈ 4.83 µM) | 1 (≈ 2.41 µM) | 1 (≈ 2.41 µM) | 1 (≈ 2.41 µM) | 16 (≈ 38.6 µM) |  | 8 (≈ 19.3 µM)
6 | Cc1onc(-c2ccccc2Cl)c1C(=O)N[C@@H]1C(=O)N2[C@@H]1SC(C)(C)[C@@H]2C(=O)O [CLOXACILLIN] | 1 (≈ 2.29 µM) | 1 (≈ 2.29 µM) | 1 (≈ 2.29 µM) | 1 (≈ 2.29 µM) | 0.5 (≈ 1.15 µM) | 0.5 (≈ 1.15 µM) | 1 (≈ 2.29 µM) | 2 (≈ 4.59 µM) | 0.25 (≈ 0.574 µM) | inactive | 1 (≈ 2.29 µM) | 0.25 (≈ 0.574 µM) | 0.5 (≈ 1.15 µM) | 1 (≈ 2.29 µM) | 0.25 (≈ 0.574 µM) | 1 (≈ 2.29 µM) | 1 (≈ 2.29 µM) | 16 (≈ 36.7 µM) | Active | 4 (≈ 9.18 µM)
7 | C[C@H]1[C@H](NC(=O)/C(=N\OC(C)(C)C(=O)O)c2csc(N)n2)C(=O)N1S(=O)(=O)O [AZTREONAM] | 0.063 (≈ 0.145 µM) | 0.063 (≈ 0.145 µM) | 0.063 (≈ 0.145 µM) | 0.063 (≈ 0.145 µM) | 0.063 (≈ 0.145 µM) | 0.063 (≈ 0.145 µM) | 0.063 (≈ 0.145 µM) | 0.063 (≈ 0.145 µM) | 0.063 (≈ 0.145 µM) | inactive | 0.063 (≈ 0.145 µM) | 0.063 (≈ 0.145 µM) | 0.063 (≈ 0.145 µM) | 0.063 (≈ 0.145 µM) | 0.063 (≈ 0.145 µM) | 0.063 (≈ 0.145 µM) | 0.063 (≈ 0.145 µM) | 0.25 (≈ 0.574 µM) | Active | 0.25 (≈ 0.574 µM)
8 | NC[C@H]1O[C@H](O[C@H]2[C@H](O)[C@@H](O[C@H]3O[C@H](CO)[C@@H](O)[C@H](N)[C@H]3O)[C@H](N)C[C@@H]2N)[C@H](O)[C@@H](O)[C@@H]1O [KANAMYCIN] | 1 (≈ 2.06 µM) | 2 (≈ 4.13 µM) | 1 (≈ 2.06 µM) | 1 (≈ 2.06 µM) | 2 (≈ 4.13 µM) | 2 (≈ 4.13 µM) | 2 (≈ 4.13 µM) | 4 (≈ 8.26 µM) | 1 (≈ 2.06 µM) | inactive | 2 (≈ 4.13 µM) | 2 (≈ 4.13 µM) | 4 (≈ 8.26 µM) | 2 (≈ 4.13 µM) | 1 (≈ 2.06 µM) | 2 (≈ 4.13 µM) | 2 (≈ 4.13 µM) | 8 (≈ 16.5 µM) | Active | 8 (≈ 16.5 µM)
9 | NC(=O)OC[C@@H]1[C@H](NC(=O)/C(=N\OCC(=O)O)c2csc(N)n2)C(=O)N1S(=O)(=O)O [CARUMONAM] | 0.031 (≈ 0.0665 µM) | 0.031 (≈ 0.0665 µM) | 0.031 (≈ 0.0665 µM) | 0.031 (≈ 0.0665 µM) | 0.031 (≈ 0.0665 µM) | 0.031 (≈ 0.0665 µM) | 0.031 (≈ 0.0665 µM) | 0.063 (≈ 0.135 µM) | 0.031 (≈ 0.0665 µM) |  | 0.031 (≈ 0.0665 µM) | 0.031 (≈ 0.0665 µM) | 0.031 (≈ 0.0665 µM) | 0.031 (≈ 0.0665 µM) | 0.031 (≈ 0.0665 µM) | 0.031 (≈ 0.0665 µM) | 0.031 (≈ 0.0665 µM) | 0.25 (≈ 0.536 µM) |  | 0.13 (≈ 0.279 µM)
10 | C[C@H](CCC(=O)O)[C@H]1CC[C@H]2[C@@H]3CC[C@@H]4C[C@H](O)CC[C@]4(C)[C@H]3C[C@H](O)[C@]12C [DEOXYCHOLIC ACID] | 2500 (≈ 6370 µM) | 5000 (≈ 12700 µM) | 2500 (≈ 6370 µM) | 2500 (≈ 6370 µM) | 2500 (≈ 6370 µM) | 2500 (≈ 6370 µM) | 5000 (≈ 12700 µM) | 10000 (≈ 25500 µM) | 156 (≈ 397 µM) | inactive | 5000 (≈ 12700 µM) | 156 (≈ 397 µM) | 2500 (≈ 6370 µM) | 5000 (≈ 12700 µM) | 156 (≈ 397 µM) | 5000 (≈ 12700 µM) | 5000 (≈ 12700 µM) | 40000 (≈ 102000 µM) | Active | 10000 (≈ 25500 µM)
11 | Cn1nnnc1SCC1=C(C(=O)O)N2C(=O)[C@@H](NC(=O)[C@H](O)c3ccccc3)[C@H]2SC1 [CEFAMANDOLE] | 0.063 (≈ 0.136 µM) | 0.063 (≈ 0.136 µM) | 0.063 (≈ 0.136 µM) | 0.063 (≈ 0.136 µM) | 0.063 (≈ 0.136 µM) | 0.063 (≈ 0.136 µM) | 0.063 (≈ 0.136 µM) | 0.13 (≈ 0.281 µM) | 0.063 (≈ 0.136 µM) | inactive | 0.063 (≈ 0.136 µM) | 0.063 (≈ 0.136 µM) | 0.063 (≈ 0.136 µM) | 0.063 (≈ 0.136 µM) | 0.063 (≈ 0.136 µM) | 0.063 (≈ 0.136 µM) | 0.063 (≈ 0.136 µM) | 0.25 (≈ 0.541 µM) | Active | 0.13 (≈ 0.281 µM)
